Laboratory results reported in ChEMBL document CHEMBL1129357, “4-[4-[(2-Hydroxybenzoyl)amino]phenyl]butyric acid as a novel oral delivery agent for recombinant human growth hormone” (1996).

Assays:
Format in all cases: functional
[1] = system: Rattus norvegicus; assay: Ability to promote absorption of recombinant human growth hormone from gastrointestinal tract in rats by using ELISA assay at a of dose 25 mg/kg, rhGH 1 mg/kg by IC administration
Summary of the method: (§1)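 Male Sprague-Dawley rats, 225-250 g, in groups of six or seven, with free access to water for 24 h beforehand. Ketamine 44 mg/kg plus thorazine 1.5 mg/kg given just before dosing. Aqueous delivery agent, adjusted to pH 7.2-7.8, with rhGH, given by oral gavage or intracolonic instillation. Serum rhGH measured by ELISA; peak concentration in ng/mL reported as mean ± SD.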

[2] = system: Rattus norvegicus; assay: Ability to promote absorption of recombinant human growth hormone from the gastrointestinal tract in rats by using ELISA assay. (Compound dose 500 mg/kg, rhGH 6 mg/kg by OG administration); summary of the method: as §1
[3] = system: Rattus norvegicus; assay: Ability to promote absorption of recombinant human growth hormone from the gastrointestinal tract in rats by using ELISA assay. (Compound dose 300 mg/kg, rhGH 6 mg/kg by OG administration); summary of the method: as §1
[4] = system: Rattus norvegicus; assay: Ability to promote absorption of recombinant human growth hormone from the gastrointestinal tract in rats by using ELISA assay. (Compound dose 400 mg/kg, rhGH 6 mg/kg by OG administration); summary of the method: as §1
[5] = system: Rattus norvegicus; assay: Ability to promote absorption of recombinant human growth hormone from the gastrointestinal tract in rats by using ELISA assay at a of dose 25 mg/kg, rhGH 1 mg/kg by IC administration; summary of the method: as §1
[6] = system: Rattus norvegicus; assay: Ability to promote absorption of recombinant human growth hormone (rhGH) from the gastrointestinal tract in rats by using ELISA assay. (Compound dose 300 mg/kg, rhGH 6 mg/kg by OG administration); summary of the method: as §1
[7] = system: Rattus norvegicus; assay: Ability to promote absorption of recombinant human growth hormone from gastrointestinal tract in rats by using ELISA assay. (Compound dose 500 mg/kg, rhGH 6 mg/kg by OG administration); summary of the method: as §1
[8] = system: Rattus norvegicus; assay: Ability to promote absorption of recombinant human growth hormone from the gastrointestinal tract in rats by using ELISA assay. (Compound dose 200 mg/kg, rhGH 6 mg/kg by OG administration); summary of the method: as §1
[9] = system: Rattus norvegicus; assay: Ability to promote absorption of recombinant human growth hormone (rhGH) from the gastrointestinal tract in rats by using ELISA assay. (Compound at a of dose 250 mg/kg, rhGH 6 mg/kg by OG administration); summary of the method: as §1
[10] = system: Rattus norvegicus; assay: Ability to promote absorption of recombinant human growth hormone from the gastrointestinal tract in rats by using ELISA assay. (Compound dose 25 mg/kg, rhGH 6 mg/kg by OG administration); settings: in the assay text read “rhGH 1 mg/kg by IC administration” for “rhGH 6 mg/kg by OG administration”; summary of the method: as §1

O=C(O)CCc1ccc(NC(=O)c2ccccc2O)cc1
Peak rhGH [1]: 37.2 ng/mL

O=C(CC1CCCCC1)Nc1ccc(C(=O)O)cc1
Peak rhGH [2]: 0 ng/mL

COc1ccccc1/C=C/C(=O)Nc1ccc(CCC(=O)O)cc1
Peak rhGH [1]: 61.7 ng/mL

O=C(O)CCCc1ccc(NC(=O)c2c(O)cccc2O)cc1
Peak rhGH [1]: 20.9 ng/mL

O=C(O)Cc1ccc(NC(=O)Cc2ccccc2)cc1
Peak rhGH [3]: 9 ng/mL

O=C(O)CCCc1ccc(NC(=O)C2CCCCCC2)cc1
Peak rhGH [4]: 92.8 ng/mL

O=C(O)CCCc1ccc(NC(=O)Cc2ccccc2F)cc1
Peak rhGH [1]: 7.3 ng/mL

O=C(O)CCCc1ccc(NC(=O)CCCC2CCCCC2)cc1
Peak rhGH [1]: 26 ng/mL

O=C(O)Cc1ccc(NS(=O)(=O)c2ccccc2)cc1
Peak rhGH [2]: 0 ng/mL

O=C(Cc1ccccc1)Nc1ccc(C(=O)O)cc1
Peak rhGH [2]: 0 ng/mL

O=C(O)CCCc1ccc(NC(=O)CCCCc2ccccc2)cc1
Peak rhGH [1]: 8.4 ng/mL

COc1ccccc1/C=C/C(=O)Nc1ccc(C(=O)O)cc1
Peak rhGH [5]: 30.4 ng/mL

O=C(O)CCCc1ccc(NC(=O)C(O)C(O)c2ccccc2)cc1 (configuration not stated)
Peak rhGH [1]: 2.5 ng/mL

O=C(O)Cc1ccc(NC(=O)c2ccccc2O)cc1
Peak rhGH [1]: 5.6 ng/mL

Cc1ccccc1/C=C/C(=O)Nc1ccc(CCCC(=O)O)cc1
Peak rhGH [5]: 16.4 ng/mL

O=C(CCCc1ccccc1)Nc1ccc(C(=O)O)cc1
Peak rhGH [2]: 11.9 ng/mL

O=C(O)CCCc1ccc(NC(=O)/C=C/c2c(F)c(F)c(F)c(F)c2F)cc1
Peak rhGH [4]: 49.7 ng/mL

O=C(O)CCCc1ccc(NC(=O)c2ccccc2C(=O)O)cc1
Peak rhGH [1]: 22.3 ng/mL

O=C(O)CCCc1ccc(NC(=O)CCC(=O)c2ccccc2)cc1
Peak rhGH [1]: 0.6 ng/mL

O=C(O)CCCc1ccc(NC(=O)c2ccc(-c3ccccc3)c(-c3ccccc3)c2)cc1
Peak rhGH [4]: 28.2 ng/mL

O=C(O)CCCc1ccc(NC(=O)c2cccc([N+](=O)[O-])c2)cc1
Peak rhGH [1]: 33.5 ng/mL

CCC(C(=O)Nc1ccc(CCCC(=O)O)cc1)c1ccccc1 (configuration not stated)
Peak rhGH [3]: 5.9 ng/mL

O=C(O)/C=C/c1ccc(NC(=O)c2ccccc2)cc1
Peak rhGH [4]: 6.5 ng/mL

O=C(O)CCCc1ccc(NC(=O)c2ccccc2F)cc1
Peak rhGH [5]: 20.8 ng/mL | Peak rhGH [3]: 43.4 ng/mL

COc1ccc(/C=C/C(=O)Nc2ccc(CCC(=O)O)cc2)cc1
Peak rhGH [1]: 5 ng/mL

CC(C(=O)Nc1ccc(CCCC(=O)O)cc1)c1ccccc1 (configuration not stated)
Peak rhGH [3]: 2.3 ng/mL

O=C(O)CCCc1ccc(NC(=O)c2ccccc2)cc1
Peak rhGH [6]: 5.4 ng/mL | Peak rhGH [7]: 21.7 ng/mL | Peak rhGH [5]: 17.5 ng/mL

O=C(O)CCCc1ccc(NC(=O)Cc2ccccc2O)cc1
Peak rhGH [3]: 0 ng/mL

O=C(O)CCCc1ccc(NC(=O)c2cccc(C(F)(F)F)c2)cc1
Peak rhGH [5]: 17.6 ng/mL

O=C(O)CCCc1ccc(NC(=O)c2ccccc2OC(F)(F)F)cc1
Peak rhGH [1]: 56.8 ng/mL

O=C(CCc1ccccc1)Nc1ccc(C(=O)O)cc1
Peak rhGH [2]: 3.3 ng/mL

CC1CCC(C(=O)Nc2ccc(CCCC(=O)O)cc2)CC1 (configuration not stated)
Peak rhGH [4]: 41.6 ng/mL

O=C(O)CCCc1ccc(NCc2ccccc2)cc1
Peak rhGH [8]: 20.4 ng/mL

O=C(O)CCCc1ccc(NC(=O)c2ccccc2[N+](=O)[O-])cc1
Peak rhGH [1]: 14.9 ng/mL

O=C(O)CCCc1ccc(NS(=O)(=O)c2ccccc2)cc1
Peak rhGH [2]: 28 ng/mL | Peak rhGH [9]: 2.6 ng/mL

O=C(O)Cc1ccc(NC(=O)CC2CCCCC2)cc1
Peak rhGH [3]: 15.7 ng/mL

O=C(O)CCCc1ccc(NC(=O)c2ccc(F)cc2)cc1
Peak rhGH [3]: 2.8 ng/mL

O=C(O)CCCc1ccc(NC(=O)c2cccc(-c3ccccc3)c2-c2ccccc2)cc1
Peak rhGH [2]: 5.9 ng/mL

O=C(O)CCCc1ccc(NC(=O)c2ccc(O)cc2O)cc1
Peak rhGH [8]: 16.9 ng/mL

O=C(O)c1ccc(NC(=O)c2ccccc2O)cc1
Peak rhGH [1]: 0 ng/mL

O=C(O)c1ccc(NS(=O)(=O)c2ccccc2)cc1
Peak rhGH [1]: 0 ng/mL | Peak rhGH [2]: 13.7 ng/mL

CC(C)Cc1ccc(CC(=O)Nc2ccc(CCCC(=O)O)cc2)cc1
Peak rhGH [8]: 7.8 ng/mL

O=C(O)CCCc1ccc(NC(=O)/C=C/c2ccccc2)cc1
Peak rhGH [4]: 49.7 ng/mL

O=C(CCCC1CCCCC1)Nc1ccc(C(=O)O)cc1
Peak rhGH [2]: 29.3 ng/mL

O=C(O)CCCc1ccc(NC(=O)c2ccc3c(c2)OCO3)cc1
Peak rhGH [1]: 0 ng/mL

Cc1cccc(C)c1C(=O)Nc1ccc(CCCC(=O)O)cc1
Peak rhGH [1]: 7.7 ng/mL

O=C(O)c1ccc(NC(=O)c2ccc(F)cc2)cc1
Peak rhGH [1]: 2.2 ng/mL | Peak rhGH [3]: 1 ng/mL

O=C(O)CCCc1ccc(NC(=O)C2CCCCC2C(=O)O)cc1 (configuration not stated)
Peak rhGH [8]: 0 ng/mL

O=C(O)CCCc1ccc(NCc2ccccc2O)cc1
Peak rhGH [1]: 32.5 ng/mL

O=C(O)CCCc1ccc(NC(=O)c2ccc(-c3ccccc3)cc2)cc1
Peak rhGH [2]: 39.9 ng/mL

COc1ccc(C(=O)Nc2ccc(CCCC(=O)O)cc2)cc1
Peak rhGH [3]: 0 ng/mL

O=C(O)CCCc1ccc(NC(=O)/C=C/c2ccccc2F)cc1
Peak rhGH [1]: 7.7 ng/mL

O=C(O)CCCc1ccc(NC(=O)CCOc2ccccc2)cc1
Peak rhGH [1]: 44.1 ng/mL

CC1CCC(C(=O)Nc2ccc(C(=O)O)cc2)CC1 (configuration not stated)
Peak rhGH [4]: 0 ng/mL

O=C(O)CCCc1ccc(NC(=O)c2cccc(Cl)c2)cc1
Peak rhGH [5]: 0 ng/mL

O=C(O)CCc1ccc(NC(=O)c2ccccc2[N+](=O)[O-])cc1
Peak rhGH [1]: 17.6 ng/mL

COc1cccc(O)c1C(=O)Nc1ccc(CCC(=O)O)cc1
Peak rhGH [1]: 9.3 ng/mL

CCC(C(=O)Nc1ccc(CCCC(=O)O)cc1)C1CCCCC1 (configuration not stated)
Peak rhGH [4]: 0.5 ng/mL

O=C(O)Cc1ccc(NC(=O)CCc2ccccc2)cc1
Peak rhGH [3]: 12.6 ng/mL

O=C(O)CCCc1ccc(NC(=O)CCc2ccccc2)cc1
Peak rhGH [3]: 12.8 ng/mL

O=C(O)CCCc1ccc(NC(=O)CC2CCCCC2)cc1
Peak rhGH [2]: 24.2 ng/mL

O=C(O)CCCc1ccc(NC(=O)Cc2ccccc2)cc1
Peak rhGH [3]: 8.1 ng/mL

COc1ccccc1/C=C/C(=O)Nc1ccc(CCCC(=O)O)cc1
Peak rhGH [10]: 32.9 ng/mL

COc1ccccc1C(=O)Nc1ccc(CCCC(=O)O)cc1
Peak rhGH [1]: 17.8 ng/mL

CN(C)c1cccc(C(=O)Nc2ccc(CCCC(=O)O)cc2)c1
Peak rhGH [1]: 50.7 ng/mL

Cc1ccccc1C(=O)Nc1ccc(CCCC(=O)O)cc1
Peak rhGH [5]: 9.08 ng/mL

O=C(O)CCCc1ccc(NC(=O)C2CCCCC2)cc1
Peak rhGH [2]: 63.8 ng/mL

O=C(O)CCCc1ccc(NC(=O)CCCc2ccccc2)cc1
Peak rhGH [3]: 17.9 ng/mL

O=C(O)CCCc1ccc(NC(=O)c2ccccc2O)cc1
Peak rhGH [5]: 64.7 ng/mL | Peak rhGH [3]: 49.7 ng/mL

O=C(O)CCCc1ccc(NC(=O)c2ccccc2Cl)cc1
Peak rhGH [5]: 52.2 ng/mL
